For orientation: pIC50 means −log10 of the IC50, conventionally taken in molar units. A higher pIC50 goes with a small IC50.

The source of these data is ChEMBL document CHEMBL1123901, “Inhibition of delayed hypersensitivity reactions by cinnamyl 1-thioglycosides” (J Med Chem, 1987).

Type in all cases: functional
Test [1] is filed under the species Cavia porcellus. Briefly: [3H]-Thymidine uptake was determined by liquid scintillation spectroscopy in ovalbumin (OVA) pulsed compound 2 treated Macrophages. The procedure, abridged: (§1)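 Guinea pig PELs and irradiated (2100 rads) exudate macrophages were each preincubated with compound (1 mM or 500 μM, depending on agent) for 18 h at 37 °C, then washed. Macrophages were pulsed with OVA 100 μg/mL for 1 h at 37 °C and washed. Cells were viability-adjusted by trypan blue and mixed, with or without OVA 10 μg/mL. Culture ran 72 h at 37 °C with [3H]thymidine read by scintillation, as mean Δcpm × 10^-3.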

The species entered for test [2] is Cavia porcellus. Briefly: [3H]thymidine uptake was determined by liquid scintillation spectroscopy in ovalbumin pulsed Macrophages. The procedure, abridged: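 Pretreatment protocol. Strain 2 female guinea pigs immunized with OVA in CFA (100 μg OVA; 0.1 mL/foot); mineral oil given ip at day 14, peritoneal exudate collected 4 days later. Nylon-wool-enriched T cells (PELs) and irradiated (2100 rads) exudate macrophages each incubated with sugar derivative 18 h at 37 °C, then washed. Macrophages pulsed with OVA 100 μg/mL for 1 h at 37 °C and washed. Viability adjusted by trypan blue; populations mixed and cultured 72 h at 37 °C. [3H]thymidine (1 μCi) added 18-24 h before harvest; read by liquid scintillation as mean Δcpm ×10^-3.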

Test [3] is filed under the species Cavia porcellus. In words: Effect on guinea pig T cell proliferation was tested by measuring the incorporation of [3H]-thymidine uptake at the concentration of 0 uM. The procedure, abridged:
(§2)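 Strain 2 female guinea pigs were immunized with 100 μg OVA in CFA split over the footpads. At day 14 they received mineral oil ip, and the exudate was collected 4 days later. T cells were enriched on nylon wool. 2×10^5 cells per well were cultured with 10% irradiated (2100 rads) exudate cells, OVA (10 μg/mL) and compound, for 72 h at 37 °C in 5% CO2. [3H]thymidine (1 μCi) was added 18-24 h before harvest. Triplicate wells; mean Δcpm ± SD.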

For test [4], the species on record is Cavia porcellus. In words: Inhibitory activity against [3H]thymidine uptake by cinnamyl 1-thioglycosides using guinea pig T cell proliferation assay.
The species named for test [5] is Cavia porcellus. Briefly: Effect on guinea pig T cell proliferation was tested by measuring the incorporation of [3H]thymidine uptake at the concentration of 10 uM. A digest of the protocol:
as §2

The species entered for test [6] is Cavia porcellus. Briefly: Effect on guinea pig T cell proliferation was tested by measuring the incorporation of [3H]-thymidine uptake at the concentration of 100 uM. The procedure, abridged:
as §2

For test [7], the species on record is Cavia porcellus. In words: Effect on guinea pig T cell proliferation was tested by measuring the incorporation of [3H]thymidine uptake at the concentration of 1000 uM. The procedure, abridged:
as §2

Test [8] is filed under the species Cavia porcellus. In words: Effect on guinea pig T cell proliferation was tested by measuring the incorporation of [3H]thymidine uptake at the concentration of 500 uM. A digest of the protocol: as §2
The species named for test [9] is Cavia porcellus. In words: Effect on guinea pig T cell proliferation was tested by measuring the incorporation of [3H]thymidine uptake at the concentration of 750 uM. A digest of the protocol: as §2
For test [10], the species on record is Cavia porcellus. Briefly: [3H]thymidine uptake was determined by liquid scintillation spectroscopy in 2 pretreated OVA pulsed Macrophages plus OVA (10 ug/mL) pretreated with 500 uM 2 at 37 degree C for 18 h. A digest of the protocol:
as §1

For test [11], the species on record is Cavia porcellus. In words: [3H]thymidine uptake was determined by liquid scintillation spectroscopy in 3 treated Macrophages plus OVA (10 ug/mL). The procedure, abridged:
as §1

The species entered for test [12] is Cavia porcellus. In words: [3H]thymidine uptake was determined by liquid scintillation spectroscopy in Macrophages. A digest of the protocol: as §1
The species named for test [13] is Cavia porcellus. Briefly: [3H]thymidine uptake was determined by liquid scintillation spectroscopy in Macrophages pretreated with 500 uM 2 at 37 degree C for 18 h. A digest of the protocol:
as §1

The species entered for test [14] is Cavia porcellus. Briefly: [3H]thymidine uptake was determined by liquid scintillation spectroscopy in OVA pulsed Macrophages pretreated with 500 uM 2 at 37 degree C for 18 h. The procedure, abridged:
as §1

Test [15] is filed under the species Cavia porcellus. In words: [3H]-Thymidine uptake was determined by liquid scintillation spectroscopy in OVA pulsed compound 2 pretreated Macrophages pretreated with 500 uM 2 at 37 degree C for 18 h. The procedure, abridged: as §1
Test [16] is filed under the species Cavia porcellus. In words: [3H]-Thymidine uptake was determined by liquid scintillation spectroscopy in compound 2 pretreated Macrophages plus OVA (ug/mL) pretreated with 500 uM 2 at 37 degree C for 18 h. The procedure, abridged:
as §1

The species entered for test [17] is Cavia porcellus. Briefly: [3H]thymidine uptake was determined by liquid scintillation spectroscopy in compound 2 treated Macrophages. A digest of the protocol:
as §1

For test [18], the species on record is Cavia porcellus. Briefly: [3H]thymidine uptake was determined by liquid scintillation spectroscopy in compound 2 treated Macrophages pretreated with 500 uM 2 at 37 degree C for 18 h. A digest of the protocol: as §1
Test [19] deals with Mus musculus. In words: Compound was administered intraperitoneally to mice before increase in foot-pad thickness at a dose of 10 mg/kg. Conditions: route intraperitoneal. The procedure, abridged: (§3)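 DTH in A/J female mice (20-23 g): cyclophosphamide 200 mg/kg sc, then iv sensitization with 10^8 washed SRBC 3 days later. On day 6 after sensitization, one hind footpad challenged with 10^8 SRBC in 20 μL, the other given saline. Dosing ip or po to overnight-fasted mice 20 min before challenge. Swelling read at 24 and 48 h as antigen minus saline footpad (mm × 10), by constant-pressure caliper.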

In test [20] the test system is Mus musculus. In words: Compound was administered intraperitoneally to mice before increase in foot-pad thickness at a dose of 3 mg/kg. Conditions: route intraperitoneal. A digest of the protocol:
as §3

In test [21] the test system is Mus musculus. In words: Compound was administered orally to mice before increase in foot-pad thickness at a dose of 10 mg/kg. Conditions: route oral. A digest of the protocol: as §3
In test [22] the test system is Mus musculus. Briefly: Compound was administered orally to mice before increase in foot-pad thickness at a dose of 3 mg/kg. Conditions: route oral. The procedure, abridged: as §3
Test [23] concerns Mus musculus. In words: Compound was administered orally to mice before increase in foot-pad thickness at a dose of 30 mg/kg. As to conditions: route oral. The procedure, abridged:
as §3

Test [24] relates to Mus musculus. Briefly: Percent reduction in mice after oral administration 10 mg/kg. A digest of the protocol: as §3
For test [25], the system named is Mus musculus. Briefly: Percent reduction in mice after intraperitoneal administration 3 mg/kg. The procedure, abridged: as §3
Test [26] relates to Mus musculus. In words: Percent reduction in mice after intraperitoneal administration of 30 mg/kg. The procedure, abridged:
as §3

Test [27] relates to Mus musculus. In words: Percent reduction in mice after oral administration 3 mg/kg. The procedure, abridged: as §3
The subject of test [28] is Mus musculus. In words: Percent reduction in mice after oral administration of 30 mg/kg. The procedure, abridged: as §3
Test [29] relates to Mus musculus. In words: Percent reduction in mice after intraperitoneal administration 10 mg/kg. The procedure, abridged:
as §3

The species named for test [30] is Cavia porcellus. Briefly: [3H]thymidine uptake was determined by liquid scintillation spectroscopy in compound 2 pretreated OVA pulsed Macrophages plus OVA (10 ug/mL). The procedure, abridged:
as §1

The species named for test [31] is Cavia porcellus. Briefly: Effect on guinea pig T cell proliferation was tested by measuring the incorporation of [3H]thymidine uptake at the concentration of 250 uM. The procedure, abridged: as §2
Test [32] concerns Mus musculus. Briefly: Compound was administered intraperitoneally to mice before increase in foot-pad thickness at a dose of 30 mg/kg. As to conditions: route intraperitoneal. A digest of the protocol:
as §3

The species named for test [33] is Cavia porcellus. In words: Effect on guinea pig T cell proliferation was ested by measuring the incorporation of (+/)-[3H]thymidine uptake at the concentration of 100 uM. The procedure, abridged:
as §2

The species named for test [34] is Cavia porcellus. Briefly: Inhibitory activity against [3H]thymidine uptake by cinnamyl 1-thioglycosides in guinea pig T cell proliferation. As to conditions: Cavia porcellus, T-cell, 72 h. A digest of the protocol:
as §2

Test [35] has as its system Mus musculus. In words: Compound was administered orally to mice before increase in foot-pad thickness at a dose of 2.5 mg/kg. Conditions: route oral. The procedure, abridged:
as §3

In test [36] the test system is Mus musculus. In words: Percent reduction in mice after oral administration 2.5 mg/kg. The procedure, abridged: as §3

pIC50: −log10 of the molar value.

Take `OCC1OC(SC/C=C/c2ccccc2)C(O)C(O)C1O` (stereo in doubt; 2): the Delta cpm x10e-3 came out at 27.8 in the test listed under Cavia porcellus [1]; 41.36 in the test listed under Cavia porcellus [2]; 12.06 in the test filed under Cavia porcellus [10]; 14.5 in the test listed under Cavia porcellus [11]; 1.31 in the test listed under Cavia porcellus [12]; 1.16 in the test filed under Cavia porcellus [13]. The “Delta cpm x10e-3” value in the test listed under Cavia porcellus [14] came to 30.35; in the test listed under Cavia porcellus [15], 14.2; in the test filed under Cavia porcellus [16], 8.7; in the test filed under Cavia porcellus [17] it was 1.89; in the test listed under Cavia porcellus [18] it was 1.07; in the test listed under Cavia porcellus [30] it was 18.94. Also, the Activity in the test filed under Cavia porcellus [3] was 82.4 Δcpm x10e-3; in the test filed under Cavia porcellus [5], 95.9 Δcpm x10e-3; in the test filed under Cavia porcellus [6], 63.6 Δcpm x10e-3; in the test filed under Cavia porcellus [7] it was 0.18 Δcpm x10e-3; in the test filed under Cavia porcellus [8], 0.04 Δcpm x10e-3; in the test listed under Cavia porcellus [9], 0 Δcpm x 10^-3. Further, the Activity was 2.46 mm x10 with Mus musculus [19]; 7.3 mm x10 in the test on Mus musculus [20]; 0.82 mm x10 in the test on Mus musculus [21]; 0.85 mm x10 with Mus musculus [22]; 0.82 mm x10 in the test on Mus musculus [23]; 17.6 Δcpm x10e-3 in the test listed under Cavia porcellus [31]. In the test with Mus musculus [32], this compound displayed an Activity of 2.07 mm x10. The compound also showed a pIC50 in the test listed under Cavia porcellus [4] of 3.70. Besides, the Reduction in the test on Mus musculus [24] is listed as 30%; with Mus musculus [25] it was 0%; in the test on Mus musculus [26], 63%; in the test on Mus musculus [27] it was 27%; with Mus musculus [28], 30%; in the test on Mus musculus [29] it was 56%.

On to `[N-]=[N+]=NCC1OC(SC/C=C/c2ccccc2)C(O)C(O)C1O` (configuration not stated), for which the Activity in the test listed under Cavia porcellus [33] was 21.1 Δcpm x10e-3; in the test filed under Cavia porcellus [3] it was 33.5 Δcpm x10e-3; in the test filed under Cavia porcellus [5] it was 21 Δcpm x10e-3; in the test filed under Cavia porcellus [7], 0.06 Δcpm x10e-3; in the test filed under Cavia porcellus [8], 2.26 Δcpm x10e-3; in the test listed under Cavia porcellus [9], 0 Δcpm x 10^-3. Further, the Activity in the test filed under Cavia porcellus [31] was 14.3 Δcpm x10e-3. Also, in the test filed under Cavia porcellus [34], the negative-log IC50 (pIC50) is 3.62.

`C[C@@H]1C[C@H]2[C@@H]3CCC4=CC(=O)C=C[C@]4(C)[C@@]3(F)[C@@H](O)C[C@]2(C)[C@@]1(O)C(=O)CO` [DEXAMETHASONE] came in with an Activity with Mus musculus [35] of 0.3 mm x10. In the test on Mus musculus [36], this compound showed a Reduction of 68%.
